Source: ChEMBL document CHEMBL4118192, “BET bromodomain ligands: Probing the WPF shelf to improve BRD4 bromodomain affinity and metabolic stability” (Bioorg Med Chem, 2018)

Legend:
Assay type in all cases: functional
HCT-116 = experiment: Growth inhibition of human HCT116 cells at 10 uM after 48 hrs by sulforhodamine B assay relative to control; settings: HCT-116, 48 h, read-out: GI
Method in brief: (§1)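 NCI-60 single-dose screen at 10 μM for 48 h. Percent growth inhibition was measured by sulforhodamine B staining of cellular protein.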

MDA-MB-468 [1] = experiment: Growth inhibition of human MDA-MB-468 cells at 10 uM after 48 hrs by sulforhodamine B assay relative to control; settings: MDA-MB-468, 48 h, read-out: GI
Method in brief: (§2)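 NCI-60 human cancer cell line screen, single-dose pass: cells exposed to 10 μM for 48 h. Cellular protein content read out by sulforhodamine B staining, and growth inhibition expressed relative to untreated control.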

HL-60(TB) = experiment: Growth inhibition of human HL-60(TB) cells at 10 uM after 48 hrs by sulforhodamine B assay relative to control; settings: HL-60, 48 h, read-out: GI
Method in brief: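 NCI-60 human cancer cell line screen, single dose of 10 μM for 48 h. Growth inhibition measured by sulforhodamine B assay of cellular protein content.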

NCI-H226 = experiment: Growth inhibition of human NCI-H226 cells at 10 uM after 48 hrs by sulforhodamine B assay relative to control; settings: NCI-H226, 48 h, read-out: GI; method in brief: as §2
OVCAR-8 = experiment: Growth inhibition of human OVCAR8 cells at 10 uM after 48 hrs by sulforhodamine B assay relative to control; settings: OVCAR-8, 48 h, read-out: GI; method in brief: as §2
BT-549 [2] = experiment: Growth inhibition of human BT549 cells at 10 uM after 48 hrs by sulforhodamine B assay relative to control; settings: BT-549, 48 h, read-out: GI; method in brief: as §1
T47D = experiment: Growth inhibition of human T47D cells at 10 uM after 48 hrs by sulforhodamine B assay relative to control; settings: read-out: GI
Method in brief: (§3)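 NCI-60 human cancer cell line screen, single dose of 10 μM for 48 h. Cellular protein content read by sulforhodamine B staining; growth inhibition expressed relative to untreated control.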

MDA-MB-435 = experiment: Growth inhibition of human MDA-MB-435 cells at 10 uM after 48 hrs by sulforhodamine B assay relative to control; settings: MDA-MB-435, 48 h, read-out: GI; method in brief: as §2
HCT-15 [3] = experiment: Growth inhibition of human HCT15 cells after 48 hrs by sulforhodamine B assay; settings: HCT-15, 48 h
Method in brief: (§4)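 NCI-60 panel screen. Cells were exposed for 48 h at five concentrations between 10 nM and 100 μM. Cellular protein was read by sulforhodamine B staining, and GI50 and total growth inhibition (TGI) concentrations were derived.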

A549 = experiment: Growth inhibition of human A549/ATCC cells at 10 uM after 48 hrs by sulforhodamine B assay relative to control; settings: A549, 48 h, read-out: GI; method in brief: as §1
MCF7 [4] = experiment: Growth inhibition of human MCF7 cells after 48 hrs by SRB assay; settings: MCF7, 48 h
Method in brief: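 In-house assay. Cells were seeded into 96-well plates at a density for exponential growth and treated with a concentration range for 48 h. They were then fixed in 10% (w/v) TCA and stained with sulforhodamine B. The 50% growth-inhibitory concentration relative to control cells was calculated as the mean of three repeats ± standard deviation.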

NCI-H522 = experiment: Growth inhibition of human NCI-H522 cells after 48 hrs by sulforhodamine B assay; settings: NCI-H522, 48 h
Method in brief: (§5)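 NCI-60 panel follow-up: five concentrations from 10 nM to 100 μM, 48 h exposure. Growth read by sulforhodamine B protein staining. GI50 derived from the concentration-response, with the concentration for total growth inhibition (TGI) also recorded when below 100 μM.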

OVCAR-5 [5] = experiment: Growth inhibition of human OVCAR5 cells at 10 uM after 48 hrs by sulforhodamine B assay relative to control; settings: OVCAR-5, 48 h, read-out: GI; method in brief: as §2
LOX IMVI = experiment: Growth inhibition of human LOXIMVI cells after 48 hrs by sulforhodamine B assay; method in brief: as §4
HCT-15 [6] = experiment: Growth inhibition of human HCT15 cells at 10 uM after 48 hrs by sulforhodamine B assay relative to control; settings: HCT-15, 48 h, read-out: GI; method in brief: as §1
M14 = experiment: Growth inhibition of human M14 cells after 48 hrs by sulforhodamine B assay; settings: M14, 48 h; method in brief: as §4
NCI/ADR-RES = experiment: Growth inhibition of human NCI-ADR-RES cells at 10 uM after 48 hrs by sulforhodamine B assay relative to control; settings: read-out: GI; method in brief: as §2
SK-MEL-28 = experiment: Growth inhibition of human SK-MEL-28 cells after 48 hrs by sulforhodamine B assay; settings: SK-MEL-28, 48 h; method in brief: as §5
UACC-257 = experiment: Growth inhibition of human UACC257 cells at 10 uM after 48 hrs by sulforhodamine B assay relative to control; settings: UACC-257, 48 h, read-out: GI; method in brief: as §3
NCI-H460 = experiment: Growth inhibition of human NCI-H460 cells after 48 hrs by sulforhodamine B assay; settings: NCI-H460, 48 h; method in brief: as §5
MDA-MB-468 [7] = experiment: Growth inhibition of human MDA-MB-468 cells after 48 hrs by sulforhodamine B assay; settings: MDA-MB-468, 48 h; method in brief: as §5
TK-10 = experiment: Growth inhibition of human TK10 cells at 10 uM after 48 hrs by sulforhodamine B assay relative to control; settings: TK-10, 48 h, read-out: GI; method in brief: as §3
HT-29 = experiment: Growth inhibition of human HT-29 cells at 10 uM after 48 hrs by sulforhodamine B assay relative to control; settings: HT-29, 48 h, read-out: GI; method in brief: as §1
MCF7 [8] = experiment: Growth inhibition of human MCF7 cells at 10 uM after 48 hrs by sulforhodamine B assay relative to control; settings: MCF7, 48 h, read-out: GI; method in brief: as §1
CCRF-CEM = experiment: Growth inhibition of human CCRF-CEM cells after 48 hrs by sulforhodamine B assay; method in brief: as §4
UACC-62 = experiment: Growth inhibition of human UACC62 cells at 10 uM after 48 hrs by sulforhodamine B assay relative to control; settings: UACC-62, 48 h, read-out: GI; method in brief: as §3
OVCAR-5 [9] = experiment: Growth inhibition of human OVCAR5 cells after 48 hrs by sulforhodamine B assay; settings: OVCAR-5, 48 h; method in brief: as §5
BT-549 [10] = experiment: Growth inhibition of human BT549 cells after 48 hrs by sulforhodamine B assay; settings: BT-549, 48 h; method in brief: as §4
MOLT-4 = experiment: Growth inhibition of human MOLT4 cells at 10 uM after 48 hrs by sulforhodamine B assay relative to control; settings: MOLT-4, 48 h, read-out: GI; method in brief: as §2
OVCAR-4 = experiment: Growth inhibition of human OVCAR4 cells at 10 uM after 48 hrs by sulforhodamine B assay relative to control; settings: OVCAR-4, 48 h, read-out: GI; method in brief: as §2
SW-620 = experiment: Growth inhibition of human SW620 cells after 48 hrs by sulforhodamine B assay; settings: SW-620, 48 h
Method in brief: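 NCI-60 panel cells treated at five concentrations from 10 nM to 100 μM for 48 h. Read-out by sulforhodamine B protein stain. GI50 and total growth inhibition (TGI, if below 100 μM) taken from the concentration-response data.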

DU-145 = experiment: Growth inhibition of human DU145 cells after 48 hrs by sulforhodamine B assay; settings: DU-145, 48 h; method in brief: as §4

SMILES | inhibition of growth at 10 µM (HCT-116) [%] | inhibition of growth at 10 µM (MDA-MB-468 [1]) [%] | inhibition of growth at 10 µM (HL-60(TB)) [%] | inhibition of growth at 10 µM (NCI-H226) [%] | inhibition of growth at 10 µM (OVCAR-8) [%] | inhibition of growth at 10 µM (BT-549 [2]) [%] | inhibition of growth at 10 µM (T47D) [%] | inhibition of growth at 10 µM (MDA-MB-435) [%] | GI50 (HCT-15 [3]) [µM] | inhibition of growth at 10 µM (A549) [%] | GI50 (MCF7 [4]) [µM] | GI50 (NCI-H522) [µM] | inhibition of growth at 10 µM (OVCAR-5 [5]) [%] | GI50 (LOX IMVI) [µM] | TGI (LOX IMVI) [µM] | inhibition of growth at 10 µM (HCT-15 [6]) [%] | GI50 (M14) [µM] | inhibition of growth at 10 µM (NCI/ADR-RES) [%] | GI50 (SK-MEL-28) [µM] | inhibition of growth at 10 µM (UACC-257) [%] | further results
Cc1noc(C)c1-c1cc(O)cc(C(O)c2ccccc2)c1 (stereo not drawn) | 42 | 75.1 | 90 | 34.5 | 61.4 | 35.3 | 52.9 | 56.1 | 3.52 | 44.6 | 1.25 to 1.7 | 27 | 26.7 | 3.6 | 80.5 | 63.3 | 4.48 | 40.8 | 9.15 | 59.6 | GI50 (NCI-H460): 25.1 µM; GI50 (MDA-MB-468 [7]): 1.89 µM; TGI (MDA-MB-468 [7]): 40.6 µM; inhibition of growth at 10 µM (TK-10): 87.4%; inhibition of growth at 10 µM (HT-29): 65.4%; inhibition of growth at 10 µM (MCF7 [8]): 79.1%; GI50 (CCRF-CEM): 14.8 µM; inhibition of growth at 10 µM (UACC-62): 68.5%; GI50 (OVCAR-5 [9]): 31.8 µM; GI50 (BT-549 [10]): 28.2 µM; inhibition of growth at 10 µM (MOLT-4): 41.3%; inhibition of growth at 10 µM (OVCAR-4): 67.5%; GI50 (SW-620): 24.5 µM; GI50 (DU-145): 6.95 µM
COc1ccccc1S(=O)(=O)Nc1ccc2c(c1)CN(C)C(=O)N2 | 50.3 | 78.9 | 78.1 | 37 | 43.8 | -0.7 | 68.6 | 65.8 | 3.2 | 49.5 | 1.5 | 8.7 | 25.5 | 3.5 | 21.4 | 59.2 | 2.9 | 31.1 | 6.2 | 66.2 | GI50 (NCI-H460): 9.3 µM; GI50 (MDA-MB-468 [7]): 1.5 µM; TGI (MDA-MB-468 [7]): 47.9 µM; inhibition of growth at 10 µM (TK-10): 82.7%; inhibition of growth at 10 µM (HT-29): 77.2%; inhibition of growth at 10 µM (MCF7 [8]): 78.5%; GI50 (CCRF-CEM): 7.8 µM; inhibition of growth at 10 µM (UACC-62): 70.7%; GI50 (OVCAR-5 [9]): 10.5 µM; GI50 (BT-549 [10]): 14.8 µM; inhibition of growth at 10 µM (MOLT-4): 61.6%; inhibition of growth at 10 µM (OVCAR-4): 56.9%; GI50 (SW-620): 12 µM; GI50 (DU-145): 28.8 µM
